System: MS2 coat protein
Experiment: apparent Kd, MS2 coat protein; higher = weaker binding; RNA-MaP array; FMN 200 µM where present
Outline: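 Designs on Illumina sequencing-chip clusters, transcribed by stalled E. coli RNA polymerase, were exposed to SNAP-549-labelled MS2 coat protein in doubling steps from 0.7 or 1.5 nM up to 3 µM, without and then with constant ligand. The buffer held 100 mM Tris-HCl pH 7.5, 80 mM KCl, 4 mM MgCl2, BSA, DTT, yeast tRNA and Tween-20. Apparent Kd values are medians of filtered per-cluster binding-curve fits to green signal normalised to red-channel RNA signal and control-cluster median Fmax.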

[1] = designed as: OFF switch for flavin mononucleotide, no ligand
[2] = ligand present: flavin mononucleotide, designed as: OFF switch for flavin mononucleotide
[3] = designed as: ON switch for flavin mononucleotide, no ligand
[4] = ligand present: flavin mononucleotide, designed as: ON switch for flavin mononucleotide

Sequence | apparent Kd [1] | apparent Kd [2] | apparent Kd [3] | apparent Kd [4]
UAAAAUAGUGUGAGGAUAUGCUGGUCCUUGGAUCAGCAGAAGGCACAUGAGGAUCACCCAUGUAGUUAAUUAUA | 41.8 nM | 268 nM | – | –
ACCAUUUACUAAUUAUCUAUACAUGAGGAUCACCCAUGUUAAGAGGAUAUCAUCGUGAAACACGAUGAGAAGGCUUAGCAUUCG | 54.5 nM | 187 nM | – | –
GACUCGAAUGUAGGAUAUGCUGAGGAUAACUCAGCAGAAGGACAUGAGGAUCACCCAUGUCAAUGAGUGAAUAAUAAACGAGUC | 29 nM | 245 nM | – | –
AGGGUGGGAGGAUAUCCAAUAUAUGACAUGAGGAUCACCCAUGUUUCCACUCGUACCUCCGGAGAAGGCCCUUCCA | 19.9 nM | 19.7 nM | – | –
GCCGGGCGAGGAUAUACAUGAGGAUCACCCAUGUAGAUCCUCCGGCGAAAGCCGGGUUGUAGAAGGCGCCCGGC | 14.9 nM | 25.7 nM | – | –
AGAAACUACGAGAAGGACAUGUGGAAAAACGCAAACAUGAGGAUCACCCAUGUAGGAUAUCGUAGUUUCAGGAUCGUGAGAUCA | 304 nM | 367 nM | – | –
AAAUUUAACGAAGGAUAUGGUUACAUGAGGAUCACCCAUGUGUGCCUUGUGAUCUUGUUUAAGUUCCAGAAGGUCGUAUACAUA | 41.7 nM | 183 nM | – | –
UGGGUGGUAUGAGGAUAUGCGCGCGAAACGCGCGCAGAAGGCAUGUCAAUAGACAUGAGGAUCACCCAUGUACUAUCCAUCCAA | – | – | 91.3 nM | 9.19 nM
UGGCUGAGUCGAGGAUAUGAUCUUCAUAUAUAUACAUGAGGAUCACCCAUGUAUAAUUACAUGGAUCAGAAGGCGACUCAGCCU | – | – | 29.4 nM | 9.47 nM
UUUUUUGUUGUGAGGAUAUCGUAGUUAUUUUGUUACGAGAAGGCACAUGAGGAUCACCCAUGUUUUUUGAUGUU | 23.8 nM | 82.6 nM | – | –
GGUGGACAUGAGGAUCACCCAUGUGAGGAUAUCGGCUGGCUACUGGCUGACGGCUGCUCGAGAAGGCGCAUUGU | 40 nM | 73.6 nM | – | –
ACUAUACGAGGAUAUGCUGUCAAUACUCCGGAGUUAGUAUGACAUGAGGAUCACCCAUGUAGAAGGCGUAUACU | 26.7 nM | 19.6 nM | – | –
ACAUACAUUCGAGGAUAUCGGUGAUUAAUAAUACGAGAAGGCGAUUUAAGAUAUAAAAUUUUAGACAUGAGGAUCACCCAUGUA | – | – | 27.9 nM | 23.9 nM
GCAUGGUGAGGAUAUGCAGAAGGGCAACGGUCAUCAUGACUACAUGAGGAUCACCCAUGUAGAAGGCACACAUG | 44.3 nM | 54.8 nM | – | –
AGGGCUUAAUGGCCCUAUGAGAUGAGAAGGGUAGGAGGGUGGAAGUACAUGAGGAUCACCCAUGUACAGGAUAUCAUGCCGAUU | 6.32 nM | 6.07 nM | – | –
AAUAUAAGAGCUGGAAAUCUCAAAACAUGAGGAUCACCCAUGUAGGAUAUCAGCACGAUAAGUGCUGAGAAGGACAUCCAGCUC | 16 nM | 18.1 nM | – | –
UGUGCGUUGAUCUUCGAUCGGAGUACAUGAGGAUCACCCAUGUAGGAUAUUCAAAGACGCAGAUAGAAGAAGGACAUCGGUUUC | 10.6 nM | 9.43 nM | – | –
UCAAUUUUGCGAGGAUAUCGACCAUUCCUCUUUACAUGAGGAUCACCCAUGUACUUAUUCUACAACGAGAAGGCGCUCAUAGUU | 37.5 nM | 43 nM | – | –
UAUAUGUCAGGAUAUUAGUUGAGGUGGAAUUUAGCCUCUGCUGAGAAGGGACAUGAGGAUCACCCAUGUUCCUC | 21.9 nM | 200 nM | – | –
AAUUAUUUUUGAGGAUAUCGUGGUGAAACACCACGAGAAGGCAAGAUACACAUGAGGAUCACCCAUGUGAGCCUGAUGCUUAUG | 16.9 nM | 21.4 nM | – | –
CGGCCGGGCCGAGGAUAUAAGUCUAGGACAUGAGGAUCACCCAUGUAUGUCUUAGAAGGCGGCCCGGCCAGCCUGUUACAGGCA | – | – | 31.2 nM | 5.85 nM

From the EternaBench riboswitch data
